From PubChem
Compounds with a hit are over-represented: about 1.8% of the library has one in this group of screens.
NPY-Y1 PAM-ag: human NPY-Y1 potentiation or agonism, primary screen; P25929; NPY-Y1 expressing cells, potentiator/agonist activation; activation, % at 3.6 µM; 0.37% of 220,000 active; AID 1304; in the data active means activation above about 33%, passing the limit was not always enough;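 further: cells stimulated with NPY at EC10 then isoproterenol at EC100; 0% = low agonist plus stimulus and 100% = saturating agonist plus stimulus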
Target sequence (P25929 whole entry, looked up): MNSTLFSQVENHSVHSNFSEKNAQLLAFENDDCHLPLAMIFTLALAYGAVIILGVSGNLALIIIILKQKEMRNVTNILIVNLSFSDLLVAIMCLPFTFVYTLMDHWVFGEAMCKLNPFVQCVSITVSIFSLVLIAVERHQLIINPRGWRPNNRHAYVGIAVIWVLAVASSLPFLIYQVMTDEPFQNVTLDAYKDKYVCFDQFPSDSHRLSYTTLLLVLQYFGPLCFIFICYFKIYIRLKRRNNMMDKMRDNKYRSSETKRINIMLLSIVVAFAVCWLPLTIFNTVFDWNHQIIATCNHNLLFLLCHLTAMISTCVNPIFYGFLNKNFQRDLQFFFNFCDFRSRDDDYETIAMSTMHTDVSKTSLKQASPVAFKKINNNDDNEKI
NPY-Y2 antag: antagonists of human neuropeptide Y receptor Y2; P49146; NPY-Y2 expressing cells, antagonist mode; inhibition, % at 2.7 µM; 0.99% of 140,000 active; AID 793; in the data active means inhibition above about 17%;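 further: 0% = vehicle with agonist challenge and 100% = reference antagonist with challenge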
NPY2 pot ag: potentiates or activates human NPY-Y2 receptor; P49146; cells expressing NPY-Y2, potentiator/agonist read-out; activation, % at 3.6 µM; 0.45% of 220,000 active; in the data active means activation above about 27%;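 further: cells stimulated with NPY near EC25 plus isoproterenol at EC100; 0% = vehicle plus submaximal agonist and 100% = vehicle plus saturating agonist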
NPY-Y1 antag: blocks the human neuropeptide Y Y1 receptor; P25929; HEK293-CNG Y1 cells, membrane potential fluorescence; NPY at EC95, then isoproterenol; inhibition, % at 3.6 µM; 1% of 200,000 active;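 active means inhibition above the campaign mean inhibition of all tested compounds plus 3 SD, cut at about 20% in these data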;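 further: 0% = DMSO wells given NPY plus isoproterenol and 100% = isoproterenol alone without NPY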
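Assay system: HEK293 Y1/CNG channel cell line; Doses: single compound dose of 3.6 µM, 0.4% DMSO; Timing: dye 3 h, compound 60 min room temperature, stimulation 45 min; Technique: Membrane-potential fluorescent dye readout; Measure: % inhibition of NPY effect.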
* hit, by the source's call; . = no result given.

SMILES	NPY-Y1 PAM-ag	NPY-Y2 antag	NPY2 pot ag	NPY-Y1 antag
Cc1ccc(CN2CC(C(=O)Nc3ccc(F)c([N+](=O)[O-])c3)CC2=O)cc1 (stereo unspecified)	81.2*	.	69.9*	-10.2
COc1cc(C(=O)NCc2ccc(C)cc2)ccc1OCc1c(C)noc1C	-6.5	1.8	-1.3	1.8
Cc1cccc(/C=N/NC(=O)CN2CCCCCCC2)c1	-9.9	3.7	-11.7	1.0
CCn1c(/C=C/Nc2ccccc2)[n+](CC)c2ccc(Cl)cc21	-6.4	12.5	0.2	4.4
COC(=O)c1ccccc1NC(=O)CN1CCN(C23CC4CC(CC(C4)C2)C3)CC1	-127.0	63.8*	-38.9	96.0*
CC(C)CCOC(=O)/C(=C/c1ccco1)NC(=O)/C=C/c1ccccc1	-47.2	17.6*	-18.7	21.4*
Cc1cccc(/C=C/c2nc3ccccc3c(=O)[nH]2)c1	3.9	.	-4.8	1.4
O=C(CSc1nc2cc(Cl)ccc2s1)N1CCN(C(=O)c2ccco2)CC1	-24.8	12.3	-4.4	13.8
COc1ccc(NS(=O)(=O)c2cccc(C(=O)OCC(=O)Nc3cc(C)on3)c2)cc1	-9.8	1.9	-6.1	14.6
CCn1c(/C=C/N(C)c2ccccc2)[n+](CC)c2ccc(Cl)cc21	-24.9	30.6*	-2.8	26.3*
CCOC(=O)N1CCN(CC(O)COc2cc(C)ccc2C(C)C)CC1 (stereo unspecified)	92.2*	-0.3	80.6*	-12.6
Cc1cc(C)c(S(=O)(=O)Nc2ccc(OCC(=O)O)cc2)c(C)c1	47.4*	-0.5	50.8*	-8.3
O=C(O)[C@H]1CCCC[C@H]1C(=O)Nc1ccc(Nc2ccccc2)cc1	48.6*	-4.0	34.0*	-8.8
COCCNS(=O)(=O)c1ccc(OCC(=O)OC)c(Cl)c1	-5.7	1.5	0.9	2.2
Cc1ccc(-n2nnnc2SCC(=O)Nc2ccccc2N2CCCCC2)cc1C	9.8	28.0*	-4.7	47.6*
CCOC(=O)c1n[nH]c(=O)c2ccccc12	0.8	.	-2.1	-1.0
COc1ccc(NC(=S)N2CCC(C(O)(c3ccccc3)c3ccccc3)CC2)cc1	-7.3	1.2	-26.5	1.6
COc1ccc(/C=C/C(=O)NC(=S)NN2CCCCC2c2cccnc2)cc1OC (stereo unspecified)	-13.1	3.1	-14.8	9.7
Cc1ccc(OCC(=O)Nc2ccccc2N2CCCC2)c(C)c1	-16.8	.	-17.6	7.3
COC(=O)CSc1nc2ccc(NC(=O)CSc3nnnn3Cc3ccccc3)cc2s1	108.5*	-2.3	104.6*	-11.1
COC(=O)CNC(c1ccccc1)c1cc(Br)ccc1NC(=O)CNC(=O)OCc1ccccc1 (stereo unspecified)	1.1	29.4*	-5.2	25.0*
CCc1nnc(NC(=O)CSc2nnc(-c3ccco3)o2)s1	10.2	.	0.6	9.4
CCc1cc(-c2n[nH]c(C)c2-c2nc3ccccc3n2C)c(O)cc1O	19.4	.	-1.4	-14.9
COc1cccc(CN2CCC(N(CCc3ccccc3)Cc3ccccc3)CC2)c1OC	-30.4	30.9*	-1.5	34.5*
CCOC(=O)C1=C(CC)Nc2ccccc2N/C1=N\S(=O)(=O)c1ccc2ccccc2c1	5.0	.	-7.7	6.4
SMILES	NPY-Y1 PAM-ag	NPY-Y2 antag	NPY2 pot ag	NPY-Y1 antag
COc1ccc(/C=N/NC(=O)c2sccc2OCc2ccc(F)cc2)cc1OC	-20.6	25.9*	-26.6	11.7
COC(=O)C1=CN(C2CC2)C=C(C(=O)OC)C1c1ccc(C(F)(F)F)cc1	-4.9	.	-0.6	20.7*
CC1CCCCN1S(=O)(=O)c1ccc(C(=O)Nc2nnc(-c3ccccc3Cl)o2)cc1 (stereo unspecified)	94.6*	-3.4	98.5*	-15.6
Cc1ccc(NC(=O)c2cc(-c3ccc(C)o3)nc3ccccc23)cc1	-186.9	115.0*	-132.4	117.9*
Cc1ccc(C(CCN)c2ccco2)cc1 (stereo unspecified)	-4.2	-0.5	-2.7	6.6
O=C(OCc1nnc(-c2ccccc2)o1)c1ccc(Cl)cc1	8.4	.	-16.3	10.3
C(=N\Nc1nc2ccccc2[nH]1)/c1c[nH]c2ccccc12	43.6*	-0.3	34.2*	-6.1
O=C(O)c1ccc(Cn2c(SCc3cc(=O)n4cc(Br)ccc4n3)nc3ccsc3c2=O)cc1	25.8	.	9.8	-2.2
CC(=O)c1ccc(NC(=O)CCSCCC(=O)Nc2ccc(C(C)=O)cc2)cc1	24.1	0.1	8.6	-7.2
COc1ccc(NC(=O)COC(=O)c2c3c(nc4ccccc24)CCCC3)cc1Cl	-54.5	18.9*	-10.9	24.3*
CCCNCC(O)COc1ccccc1C(=O)CCc1ccccc1 (stereo unspecified)	98.6*	7.8	87.2*	-7.2
CCc1ccc2[nH]c(=O)c(CN(Cc3ccccc3OC)Cc3nnnn3Cc3ccco3)cc2c1	-2.2	18.7*	6.8	12.6
Cc1ccc(C(C)C)c(OCC(O)CN2CCN(CCO)CC2)c1 (stereo unspecified)	101.5*	3.6	80.5*	-10.9
CCNC(=S)N/N=C/c1ccc(OCC(=O)Nc2ccc(OC)cc2)c(OC)c1	-53.5	4.0	-7.1	0.5
COc1ccc(O)c(-c2cc(-c3cccs3)[nH]n2)c1	57.7*	-8.0	41.7*	-23.0
C/C(=N\Nc1nc2ccccc2s1)c1ccc2c(c1)OCO2	-13.1	31.1*	-9.1	35.2*
CCN(CC)CCCNC(=O)C1CCN(C(=O)c2cc3sccc3n2Cc2ccc(F)cc2)CC1	63.8*	0.6	100.2*	-4.8
c1ccc(-c2ccccc2OCCCN2CCCCC2)cc1	12.7	18.0*	-5.8	28.0*
CSc1nnc2c3ccccc3n(CCc3ccccc3)c2n1	-20.4	27.7*	-11.5	28.9*
O=C(CCc1ccccc1)Nc1ccccc1F	-24.8	1.4	5.2	-3.8
COC(=O)C/C=C/[C@@H](C)[C@@H](/C=N/OC[C@H]1O[C@H](c2ccccc2)C=C[C@@H]1Oc1ccc(OC)cc1)OC	-39.4	19.0*	2.1	25.4*
CCOC(=O)N1CCN(CC(O)COC(CC)c2ccccc2)CC1 (stereo unspecified)	1.6	-1.9	6.6	-4.1
CN(Cc1cnccn1)C(=O)CC1C(=O)NCCN1CC(c1ccccc1)c1ccccc1 (stereo unspecified)	6.7	.	-2.3	6.4
COc1ccc2c(c1)c(C(O)CN1CCN(Cc3ccc4c(c3)OCO4)CC1)c(C)n2C (stereo unspecified)	-11.1	8.8	14.8	5.7
Cc1nc(NC(=O)CCc2ccccc2)ccc1Br	-2.2	2.3	-19.8	-0.7
Cc1ccc(S(=O)(=O)N/N=C/c2cccn2-c2ccc(Cl)cc2)cc1	-49.2	4.9	-12.3	0.1
O=C1CCC(/C=C/c2ccccc2)=NN1Cc1ccc(Cl)c(Cl)c1	-34.0	24.6*	-10.3	20.4*
CCOc1ccc(CC(=O)C2C(=O)CCCC2=O)cc1OCC	-5.1	12.3	-6.5	2.8
